Test results reported in ChEMBL document CHEMBL4184294, “A small group of sulfated benzofurans induces steady-state submaximal inhibition of thrombin” (Bioorg Med Chem Lett, 2018).
Activity calls are given as the source filed them. The rule behind the calls is not given here.

Tests used:
Prothrombin [1] = biological target: T1, Prothrombin (Homo sapiens, UniProt P00734); assay: Inhibition of human thrombin using spectrozyme TH as substrate pretreated for 10 mins followed by substrate addition measured in absence of exosite 1 competitor hirudine peptide by spectrophotometric method
Outline: (§1)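 Residual thrombin activity read as Spectrozyme TH hydrolysis in 20 mM Tris-HCl pH 7.4 with 100 mM NaCl, 2.5 mM CaCl2 and 0.1% PEG8000 at 25 °C. Exosite competitors varied: hirudin peptide 0–50 nM or 0–30 nM; UFH 0–50 μM. Apparent IC50 obtained from a logistic fit.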

Prothrombin [2] = biological target: T1, Prothrombin; assay: Partial allosteric inhibition of thrombin (unknown origin) assessed as reduction in enzyme-mediated fibrinogen cleavage at 0.5 to 150 uM pretreated for 10 mins followed by fibrinogen addition measured after 1 min by SDS-PAGE analysis relative to control
Outline: (§2)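 Cleavage of human fibrinogen (4.7 μM) by 6 nM thrombin with inhibitor at 0 to 150 μM. Products resolved by PAGE.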

Prothrombin [3] = biological target: T1, Prothrombin; assay: Inhibition of human thrombin using spectrozyme TH as substrate pretreated for 10 mins followed by substrate addition measured in presence of 50 uM exosite 2 competitor unfractionated heparin by spectrophotometric method; outline: as §1
Prothrombin [4] = biological target: T1, Prothrombin; assay: Inhibition of recombinant thrombin R233A mutant (unknown origin) at 0.02 to 200 uM using spectrozyme TH as substrate pretreated for 10 mins followed by substrate addition by spectrophotometric method
Outline: (§3)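 Recombinant wild-type and Ala-mutant thrombins assayed by Spectrozyme TH hydrolysis at pH 7.4 and 25 °C. IC50 derived for each mutant.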

Prothrombin [5] = biological target: T1, Prothrombin; assay: Inhibition of human thrombin using spectrozyme TH as substrate pretreated for 10 mins followed by substrate addition measured in presence of 15 uM exosite 1 competitor hirudine peptide by spectrophotometric method; conditions: in the assay text read “15 nM” for “15 uM”; outline: as §1
Prothrombin [6] = biological target: T1, Prothrombin; assay: Inhibition of recombinant thrombin K236A mutant (unknown origin) at 0.02 to 200 uM using spectrozyme TH as substrate pretreated for 10 mins followed by substrate addition by spectrophotometric method; outline: as §3
Prothrombin [7] = biological target: T1, Prothrombin; assay: Inhibition of human thrombin using spectrozyme TH as substrate pretreated for 10 mins followed by substrate addition measured in presence of 20 uM exosite 2 competitor unfractionated heparin by spectrophotometric method; outline: as §1
Prothrombin [8] = biological target: T1, Prothrombin; assay: Inhibition of human thrombin using spectrozyme TH as substrate pretreated for 10 mins followed by substrate addition measured in presence of 5 uM exosite 1 competitor hirudine peptide by spectrophotometric method; conditions: in the assay text read “5 nM” for “5 uM”; outline: as §1
Prothrombin [9] = biological target: T1, Prothrombin; assay: Inhibition of human thrombin using spectrozyme TH as substrate pretreated for 10 mins followed by substrate addition measured in presence of 10 uM exosite 2 competitor unfractionated heparin by spectrophotometric method; outline: as §1
Prothrombin [10] = biological target: T1, Prothrombin; assay: Mixed-type inhibition of human thrombin assessed as reduction in substrate Vmax at 40 uM using varying levels of spectrozyme TH as substrate measured after 10 mins by Michaelis-Menten plot analysis relative to control
Prothrombin [11] = biological target: T1, Prothrombin; assay: Partial allosteric inhibition of thrombin (unknown origin) assessed as reduction in enzyme-mediated fibrinogen cleavage pretreated for 10 mins followed by fibrinogen addition measured after 1 min by SDS-PAGE analysis relative to control; outline: as §2
Prothrombin [12] = biological target: T1, Prothrombin; assay: Inhibition of recombinant thrombin K169A mutant (unknown origin) at 0.02 to 200 uM using spectrozyme TH as substrate pretreated for 10 mins followed by substrate addition by spectrophotometric method; outline: as §3
Prothrombin [13] = biological target: T1, Prothrombin; assay: Inhibition of human thrombin using spectrozyme TH as substrate pretreated for 10 mins followed by substrate addition measured in presence of 30 uM exosite 1 competitor hirudine peptide by spectrophotometric method; conditions: in the assay text read “30 nM” for “30 uM”; outline: as §1
Prothrombin [14] = biological target: T1, Prothrombin; assay: Inhibition of recombinant thrombin R175A mutant (unknown origin) at 0.02 to 200 uM using spectrozyme TH as substrate pretreated for 10 mins followed by substrate addition by spectrophotometric method; outline: as §3
Prothrombin [15] = biological target: T1, Prothrombin; assay: Partial allosteric inhibition of human thrombin using spectrozyme TH as substrate pretreated for 10 mins followed by substrate addition by spectrophotometric method
Outline: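 Chromogenic substrate hydrolysis by thrombin read spectrophotometrically in 20 mM Tris-HCl pH 7.4 with […], 100 mM NaCl and 0.1% PEG 8000 at 25 °C. Sigmoidal fits gave IC50 and efficacy (ΔY). Errors ±1 S.E.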

Prothrombin [16] = biological target: T1, Prothrombin; assay: Mixed-type inhibition of human thrombin assessed as reduction in substrate Vmax using varying levels of spectrozyme TH as substrate measured after 10 mins by Michaelis-Menten plot analysis
Prothrombin [17] = biological target: T1, Prothrombin; assay: Inhibition of recombinant thrombin R165A mutant (unknown origin) at 0.02 to 200 uM using spectrozyme TH as substrate pretreated for 10 mins followed by substrate addition by spectrophotometric method; outline: as §3
Prothrombin [18] = biological target: T1, Prothrombin; assay: Inhibition of human thrombin using spectrozyme TH as substrate pretreated for 10 mins followed by substrate addition measured in absence of exosite 2 competitor unfractionated heparin by spectrophotometric method; outline: as §1
Prothrombin [19] = biological target: T1, Prothrombin; assay: Binding affinity to human fluorescence labelled FPRCK-alpha thrombin by fluorimetric method
Outline: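 Fluorescein-tagged FPRCK-thrombin titrated with inhibitor at pH 7.4 and 25 °C. Fluorescence decrease recorded ([…]). KD obtained by nonlinear fit to a quadratic equation.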

Prothrombin [20] = biological target: T1, Prothrombin; assay: Partial allosteric inhibition of human thrombin at 300 uM using spectrozyme TH as substrate pretreated for 10 mins followed by substrate addition by spectrophotometric method relative to control
Prothrombin [21] = biological target: T1, Prothrombin; assay: Partial allosteric inhibition of human thrombin using […] as substrate measured after 1 min by fibrometric method
Prothrombin [22] = biological target: T1, Prothrombin; assay: Inhibition of thrombin (unknown origin)
Prothrombin [23] = biological target: T1, Prothrombin; assay: Inhibition of recombinant thrombin R126A mutant (unknown origin) at 0.02 to 200 uM using spectrozyme TH as substrate pretreated for 10 mins followed by substrate addition by spectrophotometric method; outline: as §3
Prothrombin [24] = biological target: T1, Prothrombin; assay: Binding affinity to wild-type thrombin (unknown origin) by intrinsic fluorescence method
Outline: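 Intrinsic fluorescence titration of wild-type plasma thrombin at pH 7.4 and 25 °C. KD derived from the fluorescence change.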

Prothrombin [25] = biological target: T1, Prothrombin; assay: Non competitive inhibition of human thrombin assessed as reduction in substrate Vmax at 40 uM using varying levels of spectrozyme TH as substrate measured after 10 mins by Michaelis-Menten plot analysis relative to control
Prothrombin [26] = biological target: T1, Prothrombin; assay: Inhibition of recombinant thrombin R101A mutant (unknown origin) at 0.02 to 200 uM using spectrozyme TH as substrate pretreated for 10 mins followed by substrate addition by spectrophotometric method; outline: as §3
Prothrombin [27] = biological target: T1, Prothrombin; assay: Ratio of IC50(app) for inhibition of human thrombin using spectrozyme TH as substrate in presence of exosite 2 competitor unfractionated heparin to IC50(app) for inhibition of human thrombin using spectrozyme TH as substrate in absence of exosite 2 competitor unfractionated heparin
[28] = tested on: Prothrombin (Homo sapiens), P00734 [R97A]; assay: Inhibition of recombinant thrombin R97A mutant (unknown origin) at 0.02 to 200 uM using spectrozyme TH as substrate pretreated for 10 mins followed by substrate addition by spectrophotometric method; outline: as §3
Prothrombin [29] = biological target: T1, Prothrombin; assay: Non-competitive inhibition of human thrombin assessed as reduction in substrate Vmax using varying levels of spectrozyme TH as substrate measured after 10 mins by Michaelis-Menten plot analysis
Prothrombin [30] = biological target: T1, Prothrombin; assay: Inhibition of recombinant thrombin K235A mutant (unknown origin) at 0.02 to 200 uM using spectrozyme TH as substrate pretreated for 10 mins followed by substrate addition by spectrophotometric method; outline: as §3
Prothrombin [31] = biological target: T1, Prothrombin; assay: Inhibition of recombinant thrombin R93A mutant (unknown origin) at 0.02 to 200 uM using spectrozyme TH as substrate pretreated for 10 mins followed by substrate addition by spectrophotometric method; outline: as §3
Prothrombin [32] = biological target: T1, Prothrombin; assay: Inhibition of recombinant thrombin R173A mutant (unknown origin) at 0.02 to 200 uM using spectrozyme TH as substrate pretreated for 10 mins followed by substrate addition by spectrophotometric method; outline: as §3

Row | IC50 (Prothrombin [1]) | inhibition (Prothrombin [2]) | IC50 (Prothrombin [3]) | inhibition (Prothrombin [4]) | IC50 (Prothrombin [5]) | inhibition (Prothrombin [6]) | IC50 (Prothrombin [7]) | IC50 (Prothrombin [8]) | IC50 (Prothrombin [9]) | inhibition (Prothrombin [11]) | inhibition (Prothrombin [12]) | IC50 (Prothrombin [13]) | inhibition (Prothrombin [14]) | Efficacy (Prothrombin [15]) | IC50 (Prothrombin [15]) | inhibition (Prothrombin [17]) | IC50 (Prothrombin [18]) | Kd (Prothrombin [19]) | inhibition (Prothrombin [20]) | Compound | also measured
1 | 2000 nM | > 90% | 2600 nM | inactive | 3600 nM | inactive | 2800 nM | 2600 nM | 2700 nM | Dose-dependent effect | inactive | 2900 nM | inactive | 90% | 3600 nM | inactive | 2000 nM | 1000 nM | > 50% | CCOC(=O)c1c(C)oc2cc(OCc3ccccc3)c(OCc3oc4cc(OCC5CCCCC5)c(OS(=O)(=O)O)cc4c3C(=O)OCC)cc12 | fold change (FC) (Prothrombin [10]): 2; inhibition (Prothrombin [16]): Dose-dependent effect
2 |  |  |  |  |  |  |  |  |  |  |  |  |  |  |  |  |  |  |  | H-PEHPAETEYDSLYPEDDL-OH | IC50 (Prothrombin [21]): 130000 nM
3 |  |  |  |  |  |  |  |  |  |  |  |  |  |  |  |  |  |  |  | CCOC(=O)c1c(C)oc2cc(OC(=O)c3ccc(OC)cc3)c(OS(=O)(=O)O)cc12 | Efficacy (Prothrombin [22]): 54%
4 | 1300 nM | 70% | 14500 nM | Active | 1600 nM | Active | 3400 nM | 2700 nM | 3300 nM | Dose-dependent effect | Active | 1500 nM | Active | 58% | 1800 nM | Active | 1300 nM | 3700 nM | > 50% | CCOC(=O)c1c(C)oc2cc(OCCc3ccccc3)c(OCc3oc4cc(OC)c(OS(=O)(=O)O)cc4c3C(=O)OCC)cc12 | inhibition (Prothrombin [23]): Active; Kd (Prothrombin [24]): 2800 nM; fold change (FC) (Prothrombin [25]): 2; inhibition (Prothrombin [26]): Active; Ratio IC50 (Prothrombin [27]): 11; inhibition [28]: Active; inhibition (Prothrombin [29]): Dose-dependent effect; inhibition (Prothrombin [30]): Active; inhibition (Prothrombin [31]): Active; inhibition (Prothrombin [32]): Active
